For assay [1], the target named is T1, 5-hydroxytryptamine receptor 6 (Homo sapiens, UniProt P50406). Put plainly: Binding affinity to human recombinant 5HT6 receptor expressed in HEK293 cells by radioligand displacement assay. In kind it is cell-based. The gist of the method:
(§1)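 Competitive radioligand binding at the 5-HT6 receptor, run by MDS Pharma Services as part of a serotonin receptor panel. IC50 and Ki values derived.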
In general terms: Loss of bound radioactivity is the signal in a displacement assay; it reports binding, not function.

For assay [2], the target named is T1, 5-hydroxytryptamine receptor 6. Put plainly: Antagonist activity at human recombinant 5HT6 receptor expressed in HEK293 cells assessed as inhibition of serotonin-induced cAMP production. The format is functional, cell-based. In a few lines:
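HEK293 cells stably expressing recombinant human 5-HT6R, stimulated with serotonin. cAMP from adenylyl cyclase measured by LANCE. Compounds screened at 5 and 10 μM. IC50 determined for compounds giving more than 50% inhibition of cAMP synthesis at 5 μM.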

Assay [3] shares this target. The assay can be described thus: Binding affinity to 5HT6 receptor. In a few lines:
as §1

For assay [4] the target is unchanged. The assay can be described thus: Displacement of radioligand from human recombinant 5HT6 receptor in competitive radioligand binding assay.

T1 sequence (P50406 whole entry): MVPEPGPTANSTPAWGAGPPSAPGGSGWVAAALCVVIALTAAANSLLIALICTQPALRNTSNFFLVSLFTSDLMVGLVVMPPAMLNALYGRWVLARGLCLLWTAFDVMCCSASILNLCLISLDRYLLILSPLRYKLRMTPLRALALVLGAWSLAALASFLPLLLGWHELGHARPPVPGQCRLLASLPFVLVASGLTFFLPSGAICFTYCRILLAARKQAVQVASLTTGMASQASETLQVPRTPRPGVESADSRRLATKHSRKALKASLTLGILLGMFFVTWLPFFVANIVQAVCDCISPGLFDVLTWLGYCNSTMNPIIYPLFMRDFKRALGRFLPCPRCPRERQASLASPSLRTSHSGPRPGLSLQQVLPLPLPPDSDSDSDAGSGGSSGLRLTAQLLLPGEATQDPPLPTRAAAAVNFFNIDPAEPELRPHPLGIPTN

Consider `CC(C)CCNc1nc2c(S(=O)(=O)c3ccc(Br)cc3)nnn2c2ccsc12`, for which, in assay [1], the half-inhibitory concentration (IC50) turned out to be 34.3 nM and the Ki was 15.9 nM.

Regarding `CN(C)CCN(C)c1nc2c(S(=O)(=O)c3ccccc3)nnn2c2ccsc12`, the IC50 in assay [1] was > 300 nM; in assay [2], 870 nM.

For the compound `O=S(=O)(c1ccccc1)c1nnn2c1nc(NCC1CCCO1)c1sccc12` (stereo not given), in assay [1], the IC50 was 17.5 nM and the Ki worked out at 8.1 nM. Further, in assay [2], the half-inhibitory concentration (IC50) worked out at 63 nM.

With `CC(Nc1nc2c(S(=O)(=O)c3ccccc3)nnn2c2ccsc12)C12CC3CC(CC(C3)C1)C2` (stereo not given), in assay [1], the IC50 was 221 nM and the Ki was found to be 103 nM.

Regarding `CN(Cc1cccnc1)c1nc2c(S(=O)(=O)c3ccccc3)nnn2c2ccsc12`, the IC50 was > 30 nM in assay [1] and 500 nM in assay [2].

In the case of `Cc1ccc(C)c(S(=O)(=O)c2nnn3c2nc(N)c2sccc23)c1`, the IC50 in assay [1] was 99.1 nM; in assay [2] it was 1220 nM. In addition, the inhibition constant Ki in assay [1] came out at 46 nM.

Take `Cc1ccc(C)c(S(=O)(=O)c2nnn3c2nc(NC(C)C)c2sccc23)c1`: the half-maximal inhibitory concentration (IC50) in assay [1] was 28.3 nM; in assay [2], 350 nM.

For `O=S(=O)(c1ccccc1)c1nnn2c1nc(NCc1cccnc1)c1sccc12`, the half-inhibitory concentration (IC50) was > 30 nM in assay [1] and 260 nM in assay [2].

With `O=S(=O)(c1ccccc1)c1nnn2c1nc(NCc1cccs1)c1sccc12`, in assay [1], the IC50 is 3.6 nM and the inhibition constant Ki worked out at 1.7 nM. For the same compound, the 50% inhibitory concentration (IC50) in assay [2] turned out to be 110 nM.

On to `CN(C)CCNc1nc2c(S(=O)(=O)c3ccccc3)nnn2c2ccsc12`, for which the IC50 in assay [1] is > 300 nM.

With `Cc1ccc(S(=O)(=O)c2nnn3c2nc(NCc2ccccc2Cl)c2sccc23)cc1C`, the IC50 in assay [2] came out at 600 nM.

Regarding `Cc1ccc(S(=O)(=O)c2nnn3c2nc(NC(C)c2ccccc2)c2sccc23)cc1` (stereo not given), in assay [2], the IC50 is 180 nM.

With `Cc1ccc(S(=O)(=O)c2nnn3c2nc(NC2CCCCCC2)c2sccc23)cc1C`, the 50% inhibitory concentration (IC50) in assay [2] was 350 nM.

As for `COc1ccccc1CNc1nc2c(S(=O)(=O)c3cccc(Cl)c3)nnn2c2ccsc12`, the IC50 in assay [2] turned out to be 780 nM.

With `O=S(=O)(c1cccc(Cl)c1)c1nnn2c1nc(NC1CCCCCC1)c1sccc12`, the IC50 in assay [2] was 140 nM.

For `Cc1ccc(S(=O)(=O)c2nnn3c2nc(NCc2cccs2)c2sccc23)cc1C`, the IC50 in assay [2] was found to be 90 nM.

Turning to `CCCCNc1nc2c(S(=O)(=O)c3cccc(Cl)c3)nnn2c2ccsc12`, the 50% inhibitory concentration (IC50) in assay [2] is 60 nM.

Take `O=S(=O)(c1ccccc1)c1nnn2c1nc(N1CCCC1)c1sccc12`: in assay [1], the half-maximal inhibitory concentration (IC50) was found to be 188 nM and the inhibition constant (Ki) was 87.5 nM.

As for `O=S(=O)(c1ccccc1)c1nnn2c1nc(NCc1ccc(F)cc1)c1sccc12`, the IC50 in assay [2] came out at 690 nM.

As for `CC1CCCN(c2nc3c(S(=O)(=O)c4cccc(Cl)c4)nnn3c3ccsc23)C1` (stereo not given), the IC50 in assay [2] turned out to be 2000 nM.

In the case of `CC(C)CCNc1nc2c(S(=O)(=O)c3cccc(Cl)c3)nnn2c2ccsc12`, the IC50 in assay [2] worked out at 68 nM.

Regarding `Cc1ccc(C)c(S(=O)(=O)c2nnn3c2nc(N2CCOCC2)c2sccc23)c1`, the IC50 in assay [2] worked out at 1930 nM.

On to `O=S(=O)(c1cccc(Cl)c1)c1nnn2c1nc(NCc1cccnc1)c1sccc12`, for which, in assay [1], the half-maximal inhibitory concentration (IC50) amounted to 31.7 nM and the Ki is 14.7 nM. In assay [2], the IC50 amounted to 1250 nM.

`Cc1ccc(C)c(Nc2nc3c(S(=O)(=O)c4ccc(Br)cc4)nnn3c3ccsc23)c1`: the half-inhibitory concentration (IC50) in assay [2] is 2010 nM.

On to `NC(=O)C1CCN(c2nc3c(S(=O)(=O)c4ccccc4)nnn3c3ccsc23)CC1`, for which the IC50 in assay [2] amounted to 1990 nM.

For `O=S(=O)(c1ccc(Br)cc1)c1nnn2c1nc(NCC1CCCO1)c1sccc12` (stereo not given), the concentration for half-maximal inhibition (IC50) in assay [2] was 1620 nM.

`O=S(=O)(c1ccccc1)c1nnn2c1nc(NCc1ccc3c(c1)OCO3)c1sccc12`: the half-inhibitory concentration (IC50) in assay [2] amounted to 290 nM.

Turning to `Cc1ccc(S(=O)(=O)c2nnn3c2nc(NCCC(C)C)c2sccc23)cc1C`, the IC50 in assay [2] worked out at 46 nM.

Regarding `Cc1cc(Cl)cc(Nc2nc3c(S(=O)(=O)c4ccc(C)c(C)c4)nnn3c3ccsc23)c1`, the 50% inhibitory concentration (IC50) in assay [2] came out at 2260 nM.

`CC12CC3CC(C)(C1)CC(Nc1nc4c(S(=O)(=O)c5ccccc5)nnn4c4ccsc14)(C3)C2`: in assay [1], the half-inhibitory concentration (IC50) amounted to 56.7 nM and the inhibition constant Ki was determined as 26.3 nM.

As to `Cc1ccc(S(=O)(=O)c2nnn3c2nc(NCc2cccc(Cl)c2)c2sccc23)cc1`, the 50% inhibitory concentration (IC50) in assay [2] worked out at 120 nM.

Take `COCCNc1nc2c(S(=O)(=O)c3ccc(C(C)C)cc3)nnn2c2ccsc12`: the half-inhibitory concentration (IC50) in assay [2] was > 5000 nM.

Consider `CCN(Cc1ccccc1)c1nc2c(S(=O)(=O)c3ccc(Br)cc3)nnn2c2ccsc12`, for which the IC50 in assay [2] worked out at 580 nM.

As for `COCCNc1nc2c(S(=O)(=O)c3cc(C)ccc3C)nnn2c2ccsc12`, the IC50 in assay [2] came to 860 nM.

As for `O=S(=O)(c1ccccc1)c1nnn2c1nc(NCCc1ccccc1)c1sccc12`, in assay [2], the 50% inhibitory concentration (IC50) was 1160 nM.

For the compound `CN(C)CCN(C)c1nc2c(S(=O)(=O)c3cccc(Cl)c3)nnn2c2ccsc12` [listing 1 of 2 here], in assay [2], the 50% inhibitory concentration (IC50) worked out at 780 nM.

In the case of `CCc1ccc(S(=O)(=O)c2nnn3c2nc(N(CC)CC)c2sccc23)cc1`, the IC50 in assay [2] came out at 1900 nM.

On to `Cc1ccc(S(=O)(=O)c2nnn3c2nc(NCc2ccc(F)cc2)c2sccc23)cc1`, for which the 50% inhibitory concentration (IC50) in assay [2] turned out to be 740 nM.

Consider `CC(C)Nc1nc2c(S(=O)(=O)c3ccccc3)nnn2c2ccsc12`, for which, in assay [1], the half-inhibitory concentration (IC50) is 65 nM and the Ki came out at 30.2 nM. Further, the IC50 in assay [2] stood at 370 nM.

As for `Cc1ccc(C)c(S(=O)(=O)c2nnn3c2nc(N(C)Cc2ccccc2)c2sccc23)c1`, the IC50 in assay [2] came out at 1480 nM.

For the compound `CN(C)CCN(C)c1nc2c(S(=O)(=O)c3cccc(Cl)c3)nnn2c2ccsc12` [listing 2 of 2 here], the IC50 in assay [2] was 580 nM.

On to `O=S(=O)(c1cccc(Cl)c1)c1nnn2c1nc(NC1CCCC1)c1sccc12`, for which, in assay [2], the IC50 was 170 nM.

For `O=S(=O)(c1ccc(Br)cc1)c1nnn2c1nc(NCc1ccc3c(c1)OCO3)c1sccc12`, in assay [1], the IC50 was determined as 62.1 nM and the Ki stood at 28.8 nM.

`O=S(=O)(c1cccc(Cl)c1)c1nnn2c1nc(NCc1cccs1)c1sccc12`: the half-inhibitory concentration (IC50) in assay [2] was 150 nM.

Consider `Cc1cccc(Nc2nc3c(S(=O)(=O)c4ccc(Cl)cc4)nnn3c3ccsc23)c1C`, for which the half-inhibitory concentration (IC50) in assay [2] was 800 nM.

`O=S(=O)(c1ccccc1)c1nnn2c1nc(NCc1ccco1)c1sccc12`: in assay [1], the IC50 was found to be 6.1 nM and the inhibitory constant (Ki) is 2.8 nM. Also, the IC50 in assay [2] is 40 nM.

On to `O=S(=O)(c1ccccc1)c1nnn2c1nc(NC1CCCC1)c1sccc12`, for which the IC50 in assay [1] is 11.9 nM; in assay [2], 140 nM. The Ki in assay [1] is 5.5 nM.

On to `CC(C)Nc1nc2c(S(=O)(=O)c3cccc(Cl)c3)nnn2c2ccsc12`, for which, in assay [2], the IC50 was found to be 470 nM.

For the compound `CCN(Cc1ccccc1)c1nc2c(S(=O)(=O)c3ccc(Cl)cc3)nnn2c2ccsc12`, in assay [2], the half-inhibitory concentration (IC50) was found to be 570 nM.

With `COc1cccc(CNc2nc3c(S(=O)(=O)c4ccccc4)nnn3c3ccsc23)c1`, the IC50 in assay [2] was 1370 nM.

On to `O=S(=O)(c1ccccc1)c1nnn2c1nc(Nc1cccc(C(F)(F)F)c1)c1sccc12`, for which the 50% inhibitory concentration (IC50) in assay [2] is 820 nM.

On to `COCCCNc1nc2c(S(=O)(=O)c3ccc(Cl)cc3)nnn2c2ccsc12`, for which the concentration for half-maximal inhibition (IC50) in assay [2] is > 5000 nM.

Regarding `O=S(=O)(c1cccc(Cl)c1)c1nnn2c1nc(Nc1cccc(C(F)(F)F)c1)c1sccc12`, the IC50 in assay [2] amounted to 1070 nM.

As for `O=S(=O)(c1cccc(Cl)c1)c1nnn2c1nc(NCc1ccco1)c1sccc12`, in assay [2], the IC50 came to 190 nM.

In the case of `CC(C)Nc1nc2c(S(=O)(=O)c3ccc(Cl)cc3)nnn2c2ccsc12`, the IC50 in assay [2] worked out at 1200 nM.

For `O=S(=O)(c1cccc(Cl)c1)c1nnn2c1nc(Nc1ccccc1)c1sccc12`, in assay [2], the IC50 was found to be 920 nM.

With `O=S(=O)(c1ccc(Cl)cc1)c1nnn2c1nc(NCC1CCCO1)c1sccc12` (stereo not given), in assay [2], the IC50 stood at 480 nM.

On to `COCCCNc1nc2c(S(=O)(=O)c3cc(C)ccc3C)nnn2c2ccsc12`, for which, in assay [2], the IC50 worked out at 1290 nM.

Turning to `COCCCNc1nc2c(S(=O)(=O)c3cccc(Cl)c3)nnn2c2ccsc12`, the IC50 in assay [2] worked out at 150 nM.

Consider `O=S(=O)(c1cccc(Cl)c1)c1nnn2c1nc(NC1CCCCC1)c1sccc12`, for which the IC50 in assay [2] worked out at 69 nM.

As to `Cc1ccc(C)c(S(=O)(=O)c2nnn3c2nc(NCC2CCCO2)c2sccc23)c1` (stereo not given), the concentration for half-maximal inhibition (IC50) in assay [2] turned out to be 890 nM.

Compound `CCC(C)Nc1nc2c(S(=O)(=O)c3ccccc3)nnn2c2ccsc12` (stereo not given) yielded an IC50 in assay [3] of 9.6 nM.

Consider `Cc1ccc(S(=O)(=O)c2nnn3c2nc(NCc2ccco2)c2sccc23)cc1`, for which the IC50 in assay [2] came out at 500 nM.

`O=S(=O)(c1ccccc1)c1nnn2c1nc(NC1CCCCC1)c1sccc12`: the IC50 in assay [1] came to 6.9 nM; in assay [2] it was 200 nM. For the same compound, the inhibition constant Ki in assay [1] stood at 3.2 nM.

Turning to `Cc1cccc(Nc2nc3c(S(=O)(=O)c4ccc(C(C)C)cc4)nnn3c3ccsc23)c1`, the IC50 in assay [2] stood at 590 nM.

As for `CC(Nc1nc2c(S(=O)(=O)c3ccc(Br)cc3)nnn2c2ccsc12)c1ccccc1` (stereo not given), in assay [2], the IC50 was 540 nM.

For `CC1CCN(c2nc3c(S(=O)(=O)c4cccc(Cl)c4)nnn3c3ccsc23)CC1`, the half-maximal inhibitory concentration (IC50) in assay [2] came out at 1120 nM.

With `CN(C)c1nc2c(S(=O)(=O)c3ccccc3)nnn2c2ccsc12`, the IC50 in assay [4] was > 300 nM; in assay [1], > 30 nM.

Take `Cc1ccc(Nc2nc3c(S(=O)(=O)c4cccc(Cl)c4)nnn3c3ccsc23)cc1`: the IC50 in assay [2] came to 1210 nM.

By IC50 is commonly meant the point on the concentration scale where inhibition reaches its midpoint. As a reminder, the Ki is a measure of affinity in units of concentration, obtained from inhibition or displacement.

The values are drawn from ChEMBL document CHEMBL1177669, “Synthesis and biological study of 3-(phenylsulfonyl)thieno[2,3-e][1,2,3]triazolo[1,5-a]pyrimidines as potent and selective serotonin 5-HT6 receptor antagonists” (Bioorg Med Chem, 2010).
